Legend:
MA93 FLT3-ITD cells = experiment: Proliferation assay; assay type: cell-based; details: Homo sapiens, 72 h
Procedure, shortened: (§1)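 CellTiter-Glo at 2,000 cells/well. MA93 Ras and MA93 FLT3/ITD were maintained in IMDM/20% FBS. Parental MA93 received IMDM/20% FBS plus 10 ng/mL human SCF, TPO, FLT3L, IL3 and IL6. Dosing used ≥5 two-fold dilutions from 50 μM top, 0.1% DMSO final, in triplicate wells with ≥2 biological replicates. Plates ran 72 h at 37°C, followed by 30 min reagent incubation at RT in the dark. GI50 came from DMSO-normalized luminescence.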

[1] = system: p53 and p21 protein levels in MV4:11 cells; experiment: p53/p21 induction western blot; assay type: cell-based, human; details: MV4:11, 2 μM, 24 h
Procedure, shortened: (§2)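 Treatment lasted 24 h with test compound or its negative control, at 2 μM in MV4:11 and 3 μM in Molm13. Comparators were 2 μM Nutlin-3 or 0.1% DMSO. Four million cells were PBS-washed and lysed 10 min on ice in Kischkel buffer. p53 and p21 were detected by western blot, with histone H3 as loading control.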

RN2 cells = experiment: Proliferation assay; assay type: cell-based, murine; details: Mus musculus, 72 h
Procedure, shortened: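 Murine RN2 cells were seeded at 2,500/well and exposed to ≥5 two-fold dilutions (top 50 μM, 0.1% DMSO final) in triplicate wells, with ≥2 biological replicates, for 72 h. MTS reagent was added for 1.25 h at 37°C and absorbance read at 490 nm. Values were normalized to DMSO wells and GI50 fitted. Error bars are SEM.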

MV4:11 cells [2] = experiment: Growth and viability time course; assay type: cell-based, human
WDR5 [3] = target: T1, WDR5 (Homo sapiens, UniProt P61964); experiment: Western blot of endogenous WDR5 levels; assay type: cell-based; details: MV4:11, 4 µM, 24 hours
[4] = system: MV4:11 cells expressing shRNAs against p53; experiment: Proliferation assay in MV4:11 cells expressing p53 or scrambled shRNAs; assay type: cell-based; details: Homo sapiens, MV4-11, 72 h, MV4:11 expressing p53 shRNA_941, 3-day treatment
Procedure, shortened: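 Proliferation was measured in MV4:11 cells carrying scrambled, p53 sh_427 or p53 sh_941 shRNA. Cells received 3-day test compound treatment in a dose–response series, with GI50 derived from the curves.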

[5] = system: TP53 mRNA on polysomes in MV4:11 cells; experiment: Polysome fractionation with RT-qPCR; assay type: cell-based, human; details: MV4:11, 5 μM, 24 h
Procedure, shortened: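 15 × 10^6 MV4:11 cells were treated 24 h with 5 μM test compound or DMSO and lysed 10 min on ice. Target mRNAs in monosomal and polysomal fractions were measured by RT-qPCR and normalized to GAPDH. Values were expressed as percent of total RNA, relative to DMSO.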

WDR5 [6] = target: T1, WDR5; experiment: 10-mer-Thr-FAM peptide TR-FRET competition assay; assay type: binding; details: Kd, corresponds to TR-FRET Ki of Table S1
MLL1 complex = MLL1 complex (Homo sapiens, UniProt P61964); experiment: MLL1 HMT assay; assay type: biochemical
THP-1 cells = experiment: Proliferation assay; assay type: cell-based; details: Homo sapiens, THP-1, 72 h
Procedure, shortened: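 THP-1 cells were grown in RPMI-1640 with 0.05 mM 2-mercaptoethanol and 10% FBS. Cells were plated 5,000/well with ≥5 two-fold dilutions of test compound (top 50 μM, 0.1% DMSO final), in triplicate wells with ≥2 biological replicates.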

[7] = system: PARP-1 cleavage in MV4:11 cells; experiment: Induction of PARP1 cleavage; assay type: cell-based, human; details: 2 μM
Procedure, shortened: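 MV4:11 cells were treated 1, 2, 3 or 6 days with 2 μM test compound, its negative control or 0.1% DMSO. Cleaved PARP-1 was detected by western blot, with histone H3 as loading reference.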

GDM-1 cells = experiment: Proliferation assay; assay type: cell-based; details: Homo sapiens, GDM-1, 72 h
Procedure, shortened: (§3)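 CellTiter-Glo, 5,000 cells/well. Cells received 0.1% DMSO or at least five two-fold dilutions of test compound (top 50 μM, final DMSO 0.1%), in triplicate wells and ≥2 biological replicates, for 72 h at 37°C. Reagent was added after equilibration to RT, with 30 min dark incubation before luminescence. Signals were normalized to DMSO wells and GI50 obtained by curve fitting. Curve error bars are SEM.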

MA93 cells = experiment: Proliferation assay; assay type: cell-based; details: Homo sapiens, 72 h
Procedure, shortened: as §1

MV4:11 cells [8] = experiment: Induction of apoptosis; assay type: cell-based, human; details: 2 μM, up to 6 days
Procedure, shortened: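 MV4:11 cells were exposed 0–6 days to 2 μM test compound, negative control or 0.1% DMSO, with medium and compound refreshed on day 3. Camptothecin (2 μM, 4 h) served as positive control. 5 × 10^5 cells were stained with Alexa Fluor488–annexin V for 15 min, then propidium iodide for 10 min. Flow cytometry recorded ≥10,000 events, with doublet exclusion and quadrants set on unstained cells. Annexin V+/PI− % is from three biological replicates, SEM.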

[9] = system: ribosome protein gene expression in MV4:11 cells; experiment: RT-qPCR quantification of RPG mRNA expression; assay type: cell-based, human; details: MV4:11, three days, equal concentrations (4 µM) of OICR-9429 and C6
Procedure, shortened: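 Cells were lysed in Trizol and total RNA isolated on columns with DNase digestion. 1 μg RNA was reverse transcribed with MuLV reverse transcriptase in 20 μl, then diluted three-fold in nuclease-free water before qPCR.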

Molm13 cells = experiment: Proliferation assay; assay type: cell-based; details: Homo sapiens, MOLM-13, 72 h
Procedure, shortened: as §3

MA93 Ras cells = experiment: Proliferation assay; assay type: cell-based; details: Homo sapiens, MA9.3RAS, 72 h
Procedure, shortened: as §1

HEL cells = experiment: Proliferation assay; assay type: cell-based; details: Homo sapiens, 72 h
Procedure, shortened: as §3

K562 cells = experiment: Proliferation assay; assay type: cell-based; details: Homo sapiens, K562, 72 h
Procedure, shortened: as §3

SET-2 cells = experiment: Proliferation assay; assay type: cell-based; details: Homo sapiens, SET-2, 72 h
Procedure, shortened: as §3

[10] = system: p53 and p21 protein levels in Molm13 cells; experiment: p53/p21 induction western blot; assay type: cell-based, human; details: Molm13, 3 μM, 24 h
Procedure, shortened: as §2

WDR5 protein levels (WDR5 [3]): no measurable effect on WDR5 levels
GI50 [4]: 15 µM
Kd (WDR5 [6]): ~0.0001 µM
window of selectivity for MLL1 over other MLL/SET complexes (MLL1 complex): ≥ 250 fold
IC50 (MLL1 complex; MLL1 HMT IC50, H3 peptide as substrate): ~0.02 µM
GI50 (THP-1 cells): > 50 µM
GI50 (Molm13 cells): 6.43 ± 0.683 µM
GI50 (K562 cells): 25.4 ± 2.07 µM
SMILES: Cc1nc(F)ccc1-c1cc(Cn2ccn(C)c2=N)cc(C(=O)NCc2ccc(Cl)c(Cl)c2)c1 [Compound C6, N-(3,4-Dichlorobenzyl)-3-(6-fluoro-2-methylpyridin-3-yl)-5-((2-imino-3-methyl-2,3-dihydro-1H-imidazol-1-yl)methyl)benzamide]
GI50 (MA93 FLT3-ITD cells): 2.47 ± 0.137 µM
p53 and p21 protein induction [1]: moderately induces p53
GI50 (RN2 cells): 11.2 ± 1.48 µM
inhibition of proliferation, live cells over time (MV4:11 cells [2]; 2 μM (GI50 concentration), 1-6 days): inhibition of proliferation can be detected within a few days of treatment
cellular viability over time (MV4:11 cells [2]; 2 μM, between 2 and 6 days of treatment): progressive decrease in cellular viability
polysome-associated mRNAs [5]: promoted an accumulation of polysome-associated mRNAs for TP53
specificity of HMT inhibition among all MLL/SET complexes (MLL1 complex): specific for MLL1, with little activity against other MLL/SET family members
time to detection of cleaved PARP-1 [7]: ≤ 24 h
GI50 (GDM-1 cells): > 50 µM
GI50 (MA93 cells): 5.04 ± 0.431 µM
annexin V staining, apoptotic cells (MV4:11 cells [8]): appearance of apoptotic cells
transcription of RPGs [9]: inhibited the transcription of RPGs
GI50 (MA93 Ras cells): 20.8 ± 2.62 µM
GI50 (HEL cells): > 50 µM
GI50 (SET-2 cells): > 50 µM
p53 and p21 protein induction [10]: p53 and p21 are also induced
